Converted amounts (≈) assume the structure as drawn.
Columns and labels:
Assay type in all cases: functional
[1] = tested on: Staphylococcus epidermidis; assay: Antibacterial activity against methicillin-resistant Staphylococcus epidermidis 10-10 after 18 to 24 hrs by NCCLS method
Outline: (§1)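 Incubated at 35 °C for 18–24 h under NCCLS (M100-S11) standards. MIC was read as the lowest concentration giving complete inhibition of visible bacterial growth.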

Klebsiella pneumoniae [2] = assay: Antibacterial activity against extended spectrum beta-lactamases producing Klebsiella pneumoniae 10-2 after 18 to 24 hrs by NCCLS method
Outline: (§2)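 Standard NCCLS (M100-S11) MIC testing against Gram-positive and Gram-negative strains. Plates were incubated at 35 °C for 18–24 h. The MIC was read as the lowest concentration giving complete inhibition of visible bacterial growth.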

Staphylococcus aureus [3] = assay: Antibacterial activity against methicillin-resistant Staphylococcus aureus 10-15 after 18 to 24 hrs by NCCLS method; outline: as §1
Escherichia coli [4] = assay: Antibacterial activity against Escherichia coli 10-2 after 18 to 24 hrs by NCCLS method; outline: as §2
Staphylococcus aureus [5] = assay: Antibacterial activity against methicillin-sensitive Staphylococcus aureus 10-14 after 18 to 24 hrs by NCCLS method; outline: as §2
Staphylococcus aureus [6] = assay: Antibacterial activity against methicillin-sensitive Staphylococcus aureus 10-13 after 18 to 24 hrs by NCCLS method; outline: as §2
Escherichia coli [7] = assay: Antibacterial activity against Escherichia coli 10-3 after 18 to 24 hrs by NCCLS method; outline: as §2
[8] = tested on: Staphylococcus epidermidis; assay: Antibacterial activity against methicillin-sensitive Staphylococcus epidermidis 10-11 after 18 to 24 hrs by NCCLS method; outline: as §2
Pseudomonas aeruginosa [9] = assay: Antibacterial activity against Pseudomonas aeruginosa 10-12 after 18 to 24 hrs by NCCLS method; outline: as §2
Staphylococcus aureus [10] = assay: Antibacterial activity against methicillin-resistant Staphylococcus aureus 10-13 after 18 to 24 hrs by NCCLS method; outline: as §1
Enterococcus faecium [11] = assay: Antibacterial activity against Enterococcus faecium 10-6 after 18 to 24 hrs by NCCLS method; outline: as §2
Escherichia coli [12] = assay: Antibacterial activity against extended spectrum beta-lactamases producing Escherichia coli 10-4 after 18 to 24 hrs by NCCLS method; outline: as §2
Pseudomonas aeruginosa [13] = assay: Antibacterial activity against Pseudomonas aeruginosa 10-9 after 18 to 24 hrs by NCCLS method; outline: as §2
Streptococcus pneumoniae [14] = assay: Antibacterial activity against Streptococcus pneumoniae 10-6 after 18 to 24 hrs by NCCLS method; outline: as §2
Staphylococcus aureus [15] = assay: Antibacterial activity against methicillin-resistant Staphylococcus aureus 10-11 after 18 to 24 hrs by NCCLS method; outline: as §1
Streptococcus pneumoniae [16] = assay: Antibacterial activity against Streptococcus pneumoniae 10-1 after 18 to 24 hrs by NCCLS method; outline: as §2
Escherichia coli [17] = assay: Antibacterial activity against extended spectrum beta-lactamases producing Escherichia coli 10-2 after 18 to 24 hrs by NCCLS method; outline: as §2
Escherichia coli [18] = assay: Antibacterial activity against extended spectrum beta-lactamases producing Escherichia coli 10-3 after 18 to 24 hrs by NCCLS method; outline: as §2
Klebsiella pneumoniae [19] = assay: Antibacterial activity against Klebsiella pneumoniae 10-4 after 18 to 24 hrs by NCCLS method; outline: as §2
[20] = tested on: Staphylococcus epidermidis; assay: Antibacterial activity against methicillin-resistant Staphylococcus epidermidis 10-13 after 18 to 24 hrs by NCCLS method; outline: as §1
Staphylococcus aureus [21] = assay: Antibacterial activity against Staphylococcus aureus ATCC 2592 after 18 to 24 hrs by NCCLS method; outline: as §2
Pseudomonas aeruginosa [22] = assay: Antibacterial activity against Pseudomonas aeruginosa 10-5 after 18 to 24 hrs by NCCLS method; outline: as §2
Klebsiella pneumoniae [23] = assay: Antibacterial activity against extended spectrum beta-lactamases producing Klebsiella pneumoniae 10-3 after 18 to 24 hrs by NCCLS method; outline: as §2
Pseudomonas aeruginosa [24] = assay: Antibacterial activity against Pseudomonas aeruginosa 10-18 after 18 to 24 hrs by NCCLS method; outline: as §2
Staphylococcus aureus [25] = assay: Antibacterial activity against methicillin-sensitive Staphylococcus aureus 10-11 after 18 to 24 hrs by NCCLS method; outline: as §2
Escherichia coli [26] = assay: Antibacterial activity against Escherichia coli ATCC 25922 after 18 to 24 hrs by NCCLS method; outline: as §2
[27] = tested on: Staphylococcus epidermidis; assay: Antibacterial activity against methicillin-sensitive Staphylococcus epidermidis 10-15 after 18 to 24 hrs by NCCLS method; outline: as §1
Klebsiella pneumoniae [28] = assay: Antibacterial activity against extended spectrum beta-lactamases producing Klebsiella pneumoniae 10-1 after 18 to 24 hrs by NCCLS method; outline: as §2
Pseudomonas aeruginosa [29] = assay: Antibacterial activity against Pseudomonas aeruginosa 10-15 after 18 to 24 hrs by NCCLS method; outline: as §2
Enterococcus faecalis [30] = assay: Antibacterial activity against Enterococcus faecalis 10-7 after 18 to 24 hrs by NCCLS method; outline: as §2
Klebsiella pneumoniae [31] = assay: Antibacterial activity against Klebsiella pneumoniae 10-3 after 18 to 24 hrs by NCCLS method; outline: as §2
Enterococcus faecium [32] = assay: Antibacterial activity against Enterococcus faecium 10-9 after 18 to 24 hrs by NCCLS method; outline: as §2
Klebsiella pneumoniae [33] = assay: Antibacterial activity against Klebsiella pneumoniae 10-2 after 18 to 24 hrs by NCCLS method; outline: as §2
Enterococcus faecalis [34] = assay: Antibacterial activity against Enterococcus faecalis 10-5 after 18 to 24 hrs by NCCLS method; outline: as §2
[35] = tested on: Mycobacterium tuberculosis; assay: Antimycobacterial activity against Mycobacterium tuberculosis H37Rv ATCC 27294 by microplate alamar blue assay
Outline: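 Microplate Alamar Blue fluorescence assay on strain H37Rv ATCC 27294. MIC was the lowest concentration cutting fluorescence by ≥90% against the mean of replicate bacterium-only controls.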

Enterococcus faecalis [36] = assay: Antibacterial activity against Enterococcus faecalis 10-6 after 18 to 24 hrs by NCCLS method; outline: as §2
Pseudomonas aeruginosa [37] = assay: Antibacterial activity against Pseudomonas aeruginosa 10-20 after 18 to 24 hrs by NCCLS method; outline: as §2
Escherichia coli [38] = assay: Antibacterial activity against Escherichia coli 10-1 after 18 to 24 hrs by NCCLS method; outline: as §2

Compound | MIC [1] | MIC (Klebsiella pneumoniae [2]) | MIC (Staphylococcus aureus [3]) | MIC (Escherichia coli [4]) | MIC (Staphylococcus aureus [5]) | MIC (Staphylococcus aureus [6]) | MIC (Escherichia coli [7]) | MIC [8] | MIC (Pseudomonas aeruginosa [9]) | MIC (Staphylococcus aureus [10]) | MIC (Enterococcus faecium [11]) | MIC (Escherichia coli [12]) | MIC (Pseudomonas aeruginosa [13]) | MIC (Streptococcus pneumoniae [14]) | MIC (Staphylococcus aureus [15]) | MIC (Streptococcus pneumoniae [16]) | MIC (Escherichia coli [17]) | MIC (Escherichia coli [18]) | MIC (Klebsiella pneumoniae [19]) | MIC [20] | also measured
O=C(O)c1cn(C2CC2)c2cc(N3CCN(Cc4ccccc4)CC3)c(F)cc2c1=O | 16 µg/mL (≈ 38 µM) | > 128 µg/mL | 16 µg/mL (≈ 38 µM) | 16 µg/mL (≈ 38 µM) | 0.25 µg/mL (≈ 0.593 µM) | 0.25 µg/mL (≈ 0.593 µM) | 16 µg/mL (≈ 38 µM) | 32 µg/mL (≈ 75.9 µM) | 16 µg/mL (≈ 38 µM) | 64 µg/mL (≈ 152 µM) | 16 µg/mL (≈ 38 µM) | 16 µg/mL (≈ 38 µM) | 16 µg/mL (≈ 38 µM) | 16 µg/mL (≈ 38 µM) | 64 µg/mL (≈ 152 µM) | 16 µg/mL (≈ 38 µM) | > 128 µg/mL | > 128 µg/mL | > 128 µg/mL | 0.5 µg/mL (≈ 1.19 µM) | MIC (Staphylococcus aureus [21]): 0.25 µg/mL (≈ 0.593 µM); MIC (Pseudomonas aeruginosa [22]): 16 µg/mL (≈ 38 µM); MIC (Klebsiella pneumoniae [23]): > 128 µg/mL; MIC (Pseudomonas aeruginosa [24]): 8 µg/mL (≈ 19 µM); MIC (Staphylococcus aureus [25]): 0.25 µg/mL (≈ 0.593 µM); MIC (Escherichia coli [26]): 0.25 µg/mL (≈ 0.593 µM); MIC [27]: 16 µg/mL (≈ 38 µM); MIC (Klebsiella pneumoniae [28]): > 128 µg/mL; MIC (Pseudomonas aeruginosa [29]): 32 µg/mL (≈ 75.9 µM); MIC (Enterococcus faecalis [30]): 16 µg/mL (≈ 38 µM); MIC (Klebsiella pneumoniae [31]): 16 µg/mL (≈ 38 µM); MIC (Enterococcus faecium [32]): 16 µg/mL (≈ 38 µM); MIC (Klebsiella pneumoniae [33]): > 128 µg/mL; MIC (Enterococcus faecalis [34]): 16 µg/mL (≈ 38 µM); MIC [35]: 1 µg/mL (≈ 2.37 µM); MIC (Enterococcus faecalis [36]): 16 µg/mL (≈ 38 µM); MIC (Pseudomonas aeruginosa [37]): 16 µg/mL (≈ 38 µM); MIC (Escherichia coli [38]): > 128 µg/mL
COc1cc(CN2CCN(c3cc4c(cc3F)c(=O)c(C(=O)O)cn4C3CC3)CC2)ccc1OCc1ccccc1 | 128 µg/mL (≈ 230 µM) | > 128 µg/mL | > 128 µg/mL | 32 µg/mL (≈ 57.4 µM) | 1 µg/mL (≈ 1.79 µM) | 2 µg/mL (≈ 3.59 µM) | > 128 µg/mL | 1 µg/mL (≈ 1.79 µM) | 32 µg/mL (≈ 57.4 µM) | > 128 µg/mL | 16 µg/mL (≈ 28.7 µM) | > 128 µg/mL | 64 µg/mL (≈ 115 µM) | 32 µg/mL (≈ 57.4 µM) | > 128 µg/mL | 16 µg/mL (≈ 28.7 µM) | > 128 µg/mL | > 128 µg/mL | > 128 µg/mL | 64 µg/mL (≈ 115 µM) | MIC (Staphylococcus aureus [21]): 2 µg/mL (≈ 3.59 µM); MIC (Pseudomonas aeruginosa [22]): 32 µg/mL (≈ 57.4 µM); MIC (Klebsiella pneumoniae [23]): > 128 µg/mL; MIC (Pseudomonas aeruginosa [24]): 32 µg/mL (≈ 57.4 µM); MIC (Staphylococcus aureus [25]): 0.5 µg/mL (≈ 0.897 µM); MIC (Escherichia coli [26]): 0.5 µg/mL (≈ 0.897 µM); MIC [27]: 32 µg/mL (≈ 57.4 µM); MIC (Klebsiella pneumoniae [28]): > 128 µg/mL; MIC (Pseudomonas aeruginosa [29]): 64 µg/mL (≈ 115 µM); MIC (Enterococcus faecalis [30]): 32 µg/mL (≈ 57.4 µM); MIC (Klebsiella pneumoniae [31]): 32 µg/mL (≈ 57.4 µM); MIC (Enterococcus faecium [32]): 32 µg/mL (≈ 57.4 µM); MIC (Klebsiella pneumoniae [33]): > 128 µg/mL; MIC (Enterococcus faecalis [34]): 32 µg/mL (≈ 57.4 µM); MIC [35]: 16 µg/mL (≈ 28.7 µM); MIC (Enterococcus faecalis [36]): 64 µg/mL (≈ 115 µM); MIC (Pseudomonas aeruginosa [37]): 32 µg/mL (≈ 57.4 µM); MIC (Escherichia coli [38]): > 128 µg/mL

Source: ChEMBL document CHEMBL2157880, “Synthesis, antimycobacterial and antibacterial activity of ciprofloxacin derivatives containing a N-substituted benzyl moiety” (2012)
